Assays:
Type in all cases: biochemical
PRMT8 [1] = molecular target: T1, PRMT8 (Homo sapiens, UniProt Q9NR22); experiment: PRMT8 single-point radioactive methylation assay; details: compared with the unmodified peptide
human recombinant PRMT1 = human recombinant PRMT1 (Homo sapiens, UniProt Q99873); experiment: PRMT1 single-point radioactive methylation assay; details: compared with the unmodified peptide
[2] = molecular target: T2, truncated PRMT3 (residues 211–531) (Homo sapiens, UniProt O60678); experiment: PRMT3 steady-state kinetics, radioactive filter-binding methylation assay
T2 sequence (O60678 211-531): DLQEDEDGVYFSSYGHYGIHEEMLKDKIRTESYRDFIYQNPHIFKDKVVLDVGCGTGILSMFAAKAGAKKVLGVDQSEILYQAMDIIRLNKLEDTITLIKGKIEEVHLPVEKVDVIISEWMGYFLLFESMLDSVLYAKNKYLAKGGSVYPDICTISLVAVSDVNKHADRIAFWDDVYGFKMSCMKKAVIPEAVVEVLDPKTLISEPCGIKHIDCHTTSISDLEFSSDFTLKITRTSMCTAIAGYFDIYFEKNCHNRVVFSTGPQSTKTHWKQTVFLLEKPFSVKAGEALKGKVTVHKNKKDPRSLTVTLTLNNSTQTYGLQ
In short: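 E. coli-expressed His-tagged PRMT3 (residues 211–531) was used. Reactions in 50 mM HEPES pH 8, 10 mM NaCl, 0.5 mM EDTA, 0.5 mM DTT contained 0.25–8 μM N-acetylated H4(1–20) peptide (unmodified, K5me or K5ac). Products were P81 filter-bound, washed with NaHCO3 pH 9 and scintillation-counted. Rates (product/[E] per min) were fitted to the Hill or Michaelis-Menten equation, at least duplicate.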

[3] = molecular target: T2, truncated PRMT3 (residues 211–531); experiment: PRMT3 single-point radioactive methylation assay; details: 0.05 μM PRMT3, 5 μM [14C]-SAM, 10 μM peptide, 30 °C, 35 min
PRMT8 [4] = molecular target: T1, PRMT8; experiment: PRMT8 steady-state kinetics, radioactive filter-binding methylation assay; details: 0.05 μM PRMT8, 15 μM [14C]-SAM, 35 min, 30 °C; data not shown
In short: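 Recombinant His-tagged PRMT8 was expressed in E. coli BL21(DE3) and Ni-NTA purified. Reactions were run in 50 mM HEPES pH 8, 10 mM NaCl, 0.5 mM EDTA, 0.5 mM DTT with 0.25–16 μM N-acetylated H4(1–20) peptide (unmodified, K5me or K5ac), initiated with enzyme. They were isopropanol-quenched, P81 filter-bound, washed with NaHCO3 pH 9 and scintillation-counted against [14C]-SAM reference. Rates were Hill-fitted, at least duplicate.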

T1 sequence (Q9NR22 whole entry): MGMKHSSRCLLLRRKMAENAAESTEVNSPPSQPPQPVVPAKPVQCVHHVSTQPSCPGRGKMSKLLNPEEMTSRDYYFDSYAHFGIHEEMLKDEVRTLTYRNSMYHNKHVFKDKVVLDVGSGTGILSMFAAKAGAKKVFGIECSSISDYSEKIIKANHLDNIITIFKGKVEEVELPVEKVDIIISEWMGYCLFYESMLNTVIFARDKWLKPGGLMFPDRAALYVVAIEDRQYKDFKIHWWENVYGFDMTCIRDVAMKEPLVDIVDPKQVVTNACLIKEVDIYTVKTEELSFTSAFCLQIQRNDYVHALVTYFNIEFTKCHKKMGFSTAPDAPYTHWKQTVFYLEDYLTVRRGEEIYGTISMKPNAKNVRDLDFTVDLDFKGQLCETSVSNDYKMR
Chain of human recombinant PRMT1 (Q99873 whole entry, the tested form may be a part): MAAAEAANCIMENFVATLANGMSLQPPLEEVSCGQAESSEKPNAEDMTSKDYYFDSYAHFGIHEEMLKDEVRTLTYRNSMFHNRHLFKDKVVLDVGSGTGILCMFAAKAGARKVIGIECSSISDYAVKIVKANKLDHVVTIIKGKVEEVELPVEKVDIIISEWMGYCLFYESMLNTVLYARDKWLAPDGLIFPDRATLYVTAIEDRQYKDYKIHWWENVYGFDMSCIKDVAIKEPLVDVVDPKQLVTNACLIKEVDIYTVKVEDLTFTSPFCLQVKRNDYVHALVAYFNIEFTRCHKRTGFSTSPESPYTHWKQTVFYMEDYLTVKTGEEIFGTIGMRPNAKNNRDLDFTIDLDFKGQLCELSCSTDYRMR

Substance: Ac-H4(1-21): N-terminally acetylated histone H4 peptide, residues 1-21
- effect of the modification on arginine methylation by PRMT8 (PRMT8 [1]): did not strongly affect arginine methylation
- effect of the modification on arginine methylation by PRMT1 (human recombinant PRMT1): did not strongly affect arginine methylation

Substance: Ac-SGRGKacGGKGLGKGGAKRHRK [Ac-H4(1-20)K5ac]
- increase of K0.5 in comparison to Ac-H4(1-20) ([2]; PRMT3, Hill fit): 2 fold

Substance: Ac-SGRGKmeGGKGLGKGGAKRHRK [Ac-H4(1-20)K5me]
- peptide concentration above which substrate inhibition appeared ([2]; 0.05 μM PRMT3, 15 μM [14C]-SAM, 35 min, 30 °C, data not shown): above 8 μM
- increase of kcat in comparison to Ac-H4(1-20) ([2]; PRMT3, Hill fit): 3 fold
- catalytic efficiency higher than Ac-H4(1-20) ([2]; PRMT3, kcat/K0.5): ~4 fold
- increase in arginine methylation in comparison to Ac-H4(1-20) [3]: over 5 fold
- peptide concentration above which substrate inhibition appeared (PRMT8 [4]): above 4 μM

Source: paper PMC5776680 (Biochemistry, 2017)
